The test system of series [1] is Homo sapiens. Description: AUC in healthy human at 200 mg QID, po administered as suspension for 7 days coadministered with nutritional supplement. The conditions noted are these: in vivo, 168 h. Type of series: ADME, organism-based, Plasma. In a few lines:
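Twelve healthy subjects took oral suspension for 7 days as 400 mg BID or 200 mg QID, either fasting or with a Boost-type nutritional supplement, in a crossover with 14–21 day washouts. Nonfat snacks of 800 cal/day or less were allowed. Plasma was sampled 0–168 h after the day-7 morning dose only and analysed by LC-MS/MS. AUC is AUC_τ, normalized to dose.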

Series [2] can be described thus: Tmax in fasted healthy human at 400 mg administered as single dose suspension. Format: ADME, organism-based. To be noted: in vivo. The method, boiled down: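 Single oral suspension dose in fasting healthy volunteers, alone, with 12 oz ginger ale, after esomeprazole 40 mg once each morning days −2 to 1, or both; four-way crossover, 7–10-day washout. EDTA plasma 0–168 h. LC-MS/MS (LLOQ 5.00 ng/ml). t1/2 = ln(2)/K from terminal log-linear regression; Tmax median.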

For series [3], the system named is Homo sapiens. Description: Toxicity in healthy human assessed as fatigue at 400 mg administered as single dose suspension coadministered with nutritional supplement and 4 mg loperamide as two 2 mg tablets. Format: organism-based. The conditions noted are these: in vivo. In a few lines:
(§1)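 Three-way randomized crossover in 13 healthy volunteers with a 7- to 10-day washout. Each period was one 400-mg oral posaconazole suspension dose with a nutritional supplement. Metoclopramide 10 mg was given orally three times daily on the day before and the day of dosing; loperamide was a single 4 mg. Safety was assessed from adverse events, tabulated by body system and severity per treatment.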

Series [4] deals with Homo sapiens. Description: Toxicity in healthy human assessed as adverse events at 400 mg BID, po administered as suspension for 7 days. Type of series: organism-based. To be noted: in vivo, 168 h. The method, boiled down: (§2)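 Healthy volunteers monitored for adverse events, vital signs, clinical laboratory values and 12-lead ECG. Adverse events tabulated by body system or organ class and severity and summarized by treatment across the crossover regimens.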

Series [5] in a line: Half life in healthy human at 400 mg administered as single dose suspension coadministered with nutritional supplement and 4 mg loperamide as two 2 mg tablets. The conditions noted are these: in vivo. Format: ADME, organism-based. The method, boiled down:
(§3)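 Oral suspension (40 mg/ml) single dose with nutritional supplement plus loperamide 4 mg single dose, healthy volunteers, three-way crossover with 7–10-day washout. EDTA plasma drawn predose and 1–168 h postdose. LC-MS/MS assay (LLOQ 5.00 ng/ml). Noncompartmental parameters; Tmax reported as median (range).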

A short description of series [6]: Tmax in healthy human at 400 mg administered as single dose suspension coadministered with nutritional supplement and 4 mg loperamide as two 2 mg tablets. Type of series: ADME, organism-based. To be noted: in vivo. In a few lines:
as §3

Series [7] has as its system Homo sapiens. The series can be described thus: Toxicity in healthy human assessed as asthenia at 400 mg BID, po administered as suspension for 7 days. Type of series: organism-based. To be noted: in vivo, 168 h. The method, boiled down:
as §2

Series [8] relates to Homo sapiens. Description: Toxicity in healthy human assessed as asthenia at 400 mg BID, po administered as suspension for 7 days coadministered with nutritional supplement. Format: organism-based. The conditions noted are these: in vivo, 168 h. The method, boiled down:
as §2

Series [9] relates to Homo sapiens. Description: Toxicity in healthy human assessed as nausea at 400 mg administered as single dose suspension coadministered with nutritional supplement. To be noted: in vivo. Format: organism-based. The method, boiled down: as §1

On to `CC[C@@H]([C@H](C)O)n1ncn(-c2ccc(N3CCN(c4ccc(OC[C@@H]5CO[C@@](Cn6cncn6)(c6ccc(F)cc6F)C5)cc4)CC3)cc2)c1=O` [POSACONAZOLE], for which, in the series with Homo sapiens [1], the AUC is 112 µg·h/mL. Moreover, the Tmax in series [2] and in series [6] was 5 h each time. Moreover, the Activity with Homo sapiens [3] came out at 15%; with Homo sapiens [4] it was 75%; in the series with Homo sapiens [7] it was 25%; in the series on Homo sapiens [8], 25%; in the series on Homo sapiens [9], 23%. Moreover, in series [5], the half-life was 27.5 h.

One may read the AUC as concentration integrated over time. In general, Tmax refers to the time at which the peak concentration occurs. In general, half-life refers to the time needed for the level to fall by half in the phase considered.

The values are drawn from ChEMBL document CHEMBL1671645, “Pharmacokinetics and absorption of posaconazole oral suspension under various gastric conditions in healthy volunteers” (Antimicrob Agents Chemother, 2009).
